From ChEMBL document CHEMBL3286090, “Cryptocaryol Structure-Activity Relationship Study of Cancer Cell Cytotoxicity and Ability to Stabilize PDCD4” (ACS Med Chem Lett, 2014)
Activity calls are given as the source filed them. The calls are words filed in the database; no cut-off is given here.

How the values were obtained:
HT-29 [1] = test: Potentiation of camptothecin-induced cytotoxicity against human HT-29 cells at 1 uM after 72 hrs by MTT assay in absence of TPA; format: functional, cell-based
MCF7 [2] = test: Potentiation of camptothecin-induced cytotoxicity against human MCF7 cells at 1 nM to 10 uM after 72 hrs by MTT assay; format: functional
HT-29 [3] = test: Potentiation of camptothecin-induced cytotoxicity against human HT-29 cells at 1 uM after 72 hrs by MTT assay in presence of TPA; format: functional, cell-based
HT-29 [4] = test: Cytotoxicity against human HT-29 cells after 72 hrs by MTT assay; format: functional, cell-based; details: HT-29, 72 h
Summary of the method: (§1)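 Cancer cell lines exposed to compound over a concentration range; viability read by MTT; IC50 in μM derived from dose-response.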

HT-29 [5] = test: Potentiation of digitoxin-induced cytotoxicity against human HT-29 cells at 1 nM to 10 uM after 72 hrs by MTT assay; format: functional, cell-based
[6] = Cytotoxicity against human H460 cells after 72 hrs by MTT assay; format: functional, cell-based; details: NCI-H460, 72 h; summary of the method: as §1
[7] = target: T1, Programmed cell death protein 4 (Homo sapiens) (UniProt Q53EL6); test: Inhibition of TPA-induced PDCD4 degradation in human MCF7 cells at 1 uM treated 30 mins before TPA challenge measured after 6 hrs by Western blot analysis relative to TPA treated control; format: cell-based
T1 sequence (whole entry): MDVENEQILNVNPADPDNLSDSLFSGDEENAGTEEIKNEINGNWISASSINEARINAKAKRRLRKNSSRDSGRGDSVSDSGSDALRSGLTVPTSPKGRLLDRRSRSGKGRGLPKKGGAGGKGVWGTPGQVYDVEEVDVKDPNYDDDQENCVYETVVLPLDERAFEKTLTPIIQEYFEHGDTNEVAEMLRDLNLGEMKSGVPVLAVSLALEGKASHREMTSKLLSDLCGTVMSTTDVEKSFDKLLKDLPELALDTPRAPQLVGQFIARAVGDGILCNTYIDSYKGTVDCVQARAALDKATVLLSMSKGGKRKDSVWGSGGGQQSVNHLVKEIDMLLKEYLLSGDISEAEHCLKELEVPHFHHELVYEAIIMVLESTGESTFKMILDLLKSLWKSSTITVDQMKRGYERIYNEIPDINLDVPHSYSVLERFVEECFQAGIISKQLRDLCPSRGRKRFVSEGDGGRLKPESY
Summary of the method: (§2)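 MCF-7 seeded at 100,000 cells/well, grown 24 h, then given cryptocaryol analogues (1 μM) or rapamycin (10 nM). TPA (20 nM) added 30 min later. After a further 6 h, cells scraped and lysed in RIPA. Lysate run on 12% SDS-PAGE, blotted to PVDF, probed for PDCD4 and β-actin, chemiluminescence detection. Signal expressed relative to cells given TPA alone.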

MCF7 [8] = test: Cytotoxicity against human MCF7 cells after 72 hrs by MTT assay; format: functional, cell-based; details: MCF7, 72 h; summary of the method: as §1
MCF7 [9] = test: Potentiation of digitoxin-induced cytotoxicity against human MCF7 cells at 1 nM to 10 uM after 72 hrs by MTT assay; format: functional
HT-29 [10] = test: Potentiation of camptothecin-induced cytotoxicity against human HT-29 cells at 1 nM to 10 uM after 72 hrs by MTT assay; format: functional, cell-based
HT-29 [11] = test: Potentiation of digitoxin-induced cytotoxicity against human HT-29 cells at 1 uM after 72 hrs by MTT assay in absence of TPA; format: functional, cell-based
Summary of the method: (§3)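 HT-29 cells pretreated for 12 h with cryptocaryol at 1 μM, with rapamycin at 10 nM as the reference stabilizer, then exposed to digitoxin over a concentration range without TPA. The read-out was the digitoxin IC50 under the combination.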

HT-29 [12] = test: Potentiation of digitoxin-induced cytotoxicity against human HT-29 cells after 72 hrs by MTT assay in absence of TPA; format: functional, cell-based; summary of the method: as §3
[13] = target: T1, Programmed cell death protein 4 (Homo sapiens); test: Inhibition of TPA-induced PDCD4 degradation in human MCF7 cells at 10 nM treated 30 mins before TPA challenge measured after 6 hrs by Western blot analysis relative to TPA treated control; format: cell-based; summary of the method: as §2
HT-29 [14] = test: Potentiation of 5-fluorouracil-induced cytotoxicity against human HT-29 cells after 72 hrs by MTT assay in absence of TPA; format: functional, cell-based
HT-29 [15] = test: Potentiation of camptothecin-induced cytotoxicity against human HT-29 cells after 72 hrs by MTT assay in presence of TPA; format: functional, cell-based
HT-29 [16] = test: Potentiation of 5-fluorouracil-induced cytotoxicity against human HT-29 cells after 72 hrs by MTT assay in absence of TPA
HT-29 [17] = test: Potentiation of camptothecin-induced cytotoxicity against human HT-29 cells after 72 hrs by MTT assay in absence of TPA; format: functional, cell-based
HT-29 [18] = test: Potentiation of 5-fluorouracil-induced cytotoxicity against human HT-29 cells after 72 hrs by MTT assay in presence of TPA; format: functional, cell-based
MCF7 [19] = test: Potentiation of camptothecin-induced cytotoxicity against human MCF7 cells at 1 uM treated 30 mins before TPA challenge measured after 72 hrs by MTT assay; format: functional, cell-based

SMILES	IC50 (HT-29 [4]) [µM]	IC50 [6] [µM]	Ratio [7]	IC50 (MCF7 [8]) [µM]	also measured
CCCCCCCCCCCCCCC[C@H](O)C[C@@H](O)C[C@@H](O)C[C@@H](O)C[C@@H](O)C[C@H]1CC=CC(=O)O1	4.2	5.4	3.6	8.1	Activity (HT-29 [1]): inactive; CI (MCF7 [2]): 0.78; Activity (HT-29 [3]): inactive; Activity (HT-29 [5]): inactive; CI (MCF7 [9]): 1.34; Activity (HT-29 [10]): inactive; Activity (HT-29 [11]): inactive
CCCCCCCCCCCCCCC[C@H](O)C[C@@H](O)C[C@@H](O)C[C@@H](O)C[C@@H](O)CCO	> 1500	> 1500	1.8	> 500	
CO[C@H]1C[C@@H]2CC[C@@H](C)[C@@](O)(O2)C(=O)C(=O)N2CCCC[C@H]2C(=O)O[C@H]([C@H](C)C[C@@H]2CC[C@@H](O)[C@H](OC)C2)CC(=O)[C@H](C)/C=C(\C)[C@@H](O)[C@@H](OC)C(=O)[C@H](C)C[C@H](C)/C=C/C=C/C=C/1C					Activity (HT-29 [12]): inactive; Ratio [13]: 6.6; Activity (HT-29 [14]): inactive; Activity (HT-29 [15]): inactive; Activity (HT-29 [16]): inactive; Activity (HT-29 [17]): inactive
CCCCCCCCCCCCCCC[C@@H](C[C@@H](O)C[C@@H](O)C[C@@H](O)C[C@@H](O)C[C@H]1CC=CC(=O)O1)OC(C)=O	2.9	3.8	4.5	5.8	Activity (HT-29 [1]): inactive; CI (MCF7 [2]): 1.12; Activity (HT-29 [3]): inactive; Activity (HT-29 [5]): inactive; Activity (HT-29 [14]): inactive; CI (MCF7 [9]): 1.04; Activity (HT-29 [18]): inactive; Activity (HT-29 [10]): inactive; Activity (MCF7 [19]): inactive; Activity (HT-29 [11]): inactive
CCCCCCCCCCCCCCC[C@H](C[C@H](O)C[C@H](O)C[C@H](O)C[C@H](O)C[C@@H]1CC=CC(=O)O1)OC(C)=O	2.4	4	3.6	9	
CCCCCCCCCCCCCCC[C@@H](C[C@@H](O)C[C@@H](O)C[C@@H](O)C[C@@H](O)CCO)OC(C)=O	1280	> 1000	2.8	162	
CCCCCCCCCCCCCCC[C@@H](O)C[C@H](O)C[C@H](O)C[C@H](O)C[C@H](O)C[C@@H]1CC=CC(=O)O1	4.1	7.9	3.8	25.8	
CCCCCCCCCCCCCCC[C@@H](C[C@H](O)C[C@H](O)C[C@H](O)C[C@H](O)C[C@@H]1CC=CC(=O)O1)OC(C)=O	4.9	7.8	1.9	13.3	
